Rows were chosen to be rich in hits. Some 4.1% of all compounds tested hit in one or more screens of this group.
KCNK9 block – KCNK9 potassium channel inhibitors, primary screen, HEK293 cells, thallium flux; FluxOR thallium flux fluorescence; hits give low values; B-score at 10 µM; Potassium channel subfamily K member 9 (Homo sapiens), Q9NPC2; actives 1.2% (n = 310,000);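 active = ratio B-score over 3 SD below the library mean, with starting fluorescence within 5 SD of its mean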;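 note: negative B-score means less thallium flux so channel inhibition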
KCNQ1 pot – potentiators or activators of KCNQ1 channel, primary screen, cell-based, thallium flux, high-throughput | Potassium voltage-gated channel subfamily KQT member 1 (Homo sapiens), P51787 | CHO-K1 KCNQ1, thallium flux FluxOR fluorescence; hits give high values | B-score at 10 µM | actives 0.35% (n = 310,000) | AID 2648, 2010;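 active = fluorescence ratio B-score, a plate-corrected score, at least three library SD, with initial intensity B-score within 5 SD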
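Doses: Single concentration per compound, DMSO matched to controls | Test system: KCNQ1-transfected CHO-K1 cells | Timing: 90 min dye loading and 20 min compound exposure, both at room temperature | Measured by: Kinetic FluxOR thallium fluorescence, 10-s 1-Hz baseline, 110-s post-stimulus read | Medium: Assay buffer with matched DMSO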
Cl transport mod – KCC2 cotransporter modulators, thallium flux, primary screen, cell-based, HEK293 KCC2, FluoZin-2 fluorescence, MLSMR. B-score of Tl+ flux slope (higher = more flux/activation; lower = inhibition) at 10 µM. Solute carrier family 12 member 5 (Homo sapiens), Q9H2X9. actives 2.2% (n = 190,000). KCC2 cells, thallium flux FluoZin-2 fluorescence;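 active = thallium flux slope and its plate-corrected score both differing from the plate sample mean at a set confidence after two filtering rounds, in either direction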;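 note: slope of fluorescence scaled to starting intensity during 10 to 20 s after thallium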
hERG protect – hERG rescue from dofetilide block, primary screen, cell-based, CHO-hERG, FluxOR thallium flux, dofetilide IC70. AID 1511, 2009. activation (rescue from dofetilide block), less the hit threshold, % at 10 µM. dofetilide IC70 present. actives 0.51% (n = 310,000). Voltage-gated inwardly rectifying potassium channel KCNH2 (Homo sapiens), Q12809;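 active = activation above the mean of controls blocked by dofetilide plus 5 SD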;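 note: thallium influx through hERG after potassium depolarization seen as dye fluorescence rise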
KCNQ1 block – inhibitors of human KCNQ1 channel, primary screen, cell-based, thallium flux, high-throughput. AID 2642, 2010. B-score at 10 µM. Potassium voltage-gated channel subfamily KQT member 1 (Homo sapiens), P51787. CHO-K1 KCNQ1, FluxOR thallium flux fluorescence; hits give high values. actives 1.3% (n = 310,000);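 active = compounds whose thallium flux B-score, printed positive for inhibition, exceeds three library SD while starting fluorescence stays within three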;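 note: channel opened by potassium depolarization with thallium stimulus after 20 min compound exposure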
KCNK3 block – human KCNK3 channel inhibitors, primary screen, CHO cells, FluxOR thallium flux, B-score. FluxOR fluorescence; hits give low values. Potassium channel subfamily K member 3 (Homo sapiens), O14649. AID 602410, 2012. actives 0.84% (n = 340,000). B-score at 10 µM;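 active = B-score under library mean minus 4 SD, starting fluorescence ratio at most library mean plus 5 SD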;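 note: more negative B-score means stronger inhibition of thallium flux through KCNK3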
KCC2 sec1 – KCC2 modulators in sodium-free buffer, confirmation, cell-based, HEK293 KCC2, thallium flux, secondary assay; shares compounds with Cl transport mod; FluoZin2 fluorescence; hits give high values; normalised thallium flux (F/F0 slope) at 10 µM; actives 15% (n = 3,700); AID 1713, 2009;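 active = thallium flux slope above the same plate's solvent-only control mean plus 3 SD; inconclusive = the two replicate wells disagree; inactive = no significant difference from solvent-only control wells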
KCC2 bumet counter – thallium flux persisting under bumetanide in KCC2 cells, confirmation, counter-screen for KCC2 modulator project, cell-based, HEK293 KCC2, FluoZin2, secondary assay 3; shares compounds with Cl transport mod; HEK293-KCC2 + bumetanide/ouabain; hits give high values; normalized thallium flux at 10 µM; actives 49% (n = 3,700);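 active = thallium entry rate above the same plate's blocked-transporter control wells by more than 3 SD; inconclusive = the two repeat wells disagree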;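 note: raw slope of fluorescence over initial fluorescence between 10 and 20 s after thallium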
KCC2 sec2 – KCC2 modulators without ouabain present, confirmation, cell-based, HEK293 KCC2, thallium flux, FluoZin2, secondary assay 2; actives 23% (n = 3,700); AID 1715, 2009; shares compounds with Cl transport mod; normalized thallium flux at 10 µM; thallium flux FluoZin2 fluorescence; actives lie on both sides; F/F0 rise rate, 10–20 s post-thallium;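 active = thallium flux slope more than 3 SD above or below the plate's solvent-only control mean, mostly below; inconclusive = the two repeat wells disagreed; inactive = no significant shift from solvent-only controls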;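 note: raw slope with 0.1% DMSO as baseline and bumetanide as block control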
HEK counter1 – thallium flux modulation in parental HEK cells, confirmation, counter-screen for KCC2 modulator project, cell-based, counterscreen 1 | shares compounds with Cl transport mod | thallium flux rate (normalised fluorescence) at 10 µM | actives 46% (n = 3,700) | HEK293 parental cells, thallium flux FluoZin2, ouabain; baseline-ratio fluorescence slope, 10–20 s after thallium;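 active = thallium flux rate significantly above the same plate's solvent-only control wells, beyond their mean plus 3 SD; inconclusive = the two replicate wells gave conflicting results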
KCC2 ouabain – KCC2 inhibitors and activators, ouabain retest, confirmation, HEK-KCC2 cells. shares compounds with Cl transport mod. HEK293-KCC2, thallium flux FluoZin2 fluorescence; bidirectional: low = inhibitor, high = activator. raw Tl+ flux slope (below DMSO = inhibition, above = activation) at 10 µM. actives 48% (n = 3,700). AID 1717, 2009;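 active = thallium flux slope beyond 3 SD from same-plate DMSO control mean in most replicates, usually higher, sometimes lower; inconclusive = repeat tests gave conflicting results; inactive = no significant difference from controls in most replicates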;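 note: slope of initial-normalized fluorescence between seconds 10 and 20 after thallium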
HEK293 Tl flux2 – native HEK Tl+ uptake effects, second counter-screen – HEK cells, counterscreen 2, counter-screen for KCC2 modulator project, confirmation | HEK293 parental, thallium flux FluoZin-2 fluorescence slope | shares compounds with Cl transport mod | actives 33% (n = 3,700) | thallium flux slope at 10 µM;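 active = thallium flux slope above the same plate's solvent-control mean plus 3 SD in both duplicate wells; inconclusive = duplicate wells that disagreed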;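 note: run without ouabain in cells lacking the KCC2 cotransporter; slope of fluorescence scaled to its starting value between 10 and 20 s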
The depositor's hits bear a star.

CC(C)CSc1nc(N)nc2c1ncn2C1OC(CO)C(O)C1O (stereo not given) was read as KCNK3 block inactive.
Screening Cc1ccc(CS(=O)(=O)Cc2ccc(C(=O)NC3CCCC3)o2)cc1 returned KCNK9 block inactive, KCNQ1 pot inactive, hERG protect -3, KCNQ1 block inactive and KCNK3 block inactive.
Screening COc1ccc(C=O)c(OCc2cn(CC(=O)c3ccc(O)cc3)nn2)c1 returned KCNK3 block inactive.
`Cc1ccc2[nH]c(=S)cc(C)c2c1` gave KCNK9 block inactive, KCNQ1 pot inactive, Cl transport mod 21*, hERG protect -4, KCNQ1 block inactive, KCNK3 block inactive, KCC2 sec1 0.011, KCC2 bumet counter inconclusive, KCC2 sec2 0.038, HEK counter1 inconclusive, KCC2 ouabain inconclusive and HEK293 Tl flux2 0.019*.
Screening O=C(CN1C(=O)NC2(CCCCCC2)C1=O)c1ccc2c(c1)OCCO2 returned KCNK9 block inactive, KCNQ1 pot inactive, hERG protect -13, KCNQ1 block inactive, KCNK3 block inactive, KCC2 sec1 0.0099, KCC2 bumet counter 0.014*, KCC2 sec2 0.034, HEK counter1 inconclusive, KCC2 ouabain 0.022 and HEK293 Tl flux2 0.011.
`CCOc1ccc(C(CC(=O)O)NC(=O)C(Sc2ccccc2)c2ccccc2)cc1` (stereo not given) gave KCNK9 block inactive, KCNQ1 pot inactive, Cl transport mod -4*, hERG protect -13, KCNQ1 block inactive, KCNK3 block inactive, KCC2 sec1 0.0068, KCC2 bumet counter inconclusive, KCC2 sec2 0.023*, HEK counter1 0.0084, KCC2 ouabain inconclusive and HEK293 Tl flux2 0.012.
Screening CCCCOc1ccc(Cc2c(COCC)[nH]c(=S)[nH]c2=O)cc1 returned KCNK9 block inactive, KCNQ1 pot inactive, Cl transport mod 15*, hERG protect -3, KCNQ1 block inactive, KCNK3 block inactive, KCC2 sec1 inconclusive, KCC2 bumet counter 0.099*, KCC2 sec2 0.043*, HEK counter1 0.026*, KCC2 ouabain 0.053* and HEK293 Tl flux2 0.028*.
Screening COc1cc(C(=O)OCC(=O)c2cc(C)n(C)c2C)cc(OC)c1OC returned KCNK9 block inactive, KCNQ1 pot inactive, Cl transport mod 6.7*, hERG protect -13, KCNQ1 block inactive, KCNK3 block inactive, KCC2 sec1 0.01, KCC2 bumet counter 0.0071, KCC2 sec2 0.032, HEK counter1 0.0078, KCC2 ouabain 0.022 and HEK293 Tl flux2 0.01.
`O=C(N/N=C/c1ccc([N+](=O)[O-])o1)c1sc2ccccc2c1Cl` gave KCNK9 block inactive, KCNQ1 pot inactive, Cl transport mod 17*, hERG protect -1, KCNQ1 block inactive, KCNK3 block inactive, KCC2 sec1 0.018*, KCC2 bumet counter 0.1*, KCC2 sec2 0.033, HEK counter1 0.019*, KCC2 ouabain 0.054* and HEK293 Tl flux2 0.012*.
`Cc1ccc(NC(=S)NC(=O)c2ccc(Br)o2)c(C)c1` gave KCNK9 block inactive, KCNQ1 pot inactive, Cl transport mod 55*, hERG protect 0, KCNQ1 block inactive, KCNK3 block inactive, KCC2 sec1 0.021*, KCC2 bumet counter 0.13*, KCC2 sec2 0.044*, HEK counter1 0.069*, KCC2 ouabain 0.11* and HEK293 Tl flux2 0.018*.
O=C(Nc1nc(-c2ccccn2)cs1)c1cc(Cl)ccc1[N+](=O)[O-] was read as KCNK9 block inactive, KCNQ1 pot inactive, Cl transport mod 6.8*, hERG protect -6, KCNQ1 block inactive, KCNK3 block inactive, KCC2 sec1 0.014*, KCC2 bumet counter 0.037*, KCC2 sec2 0.039, HEK counter1 0.018*, KCC2 ouabain 0.038* and HEK293 Tl flux2 0.015*.
`O=C(Cc1ccc(F)cc1)Oc1ccc(C(=S)N2CCCC2)cc1` gave KCNK9 block inactive, KCNQ1 pot inactive, Cl transport mod -4.1*, hERG protect -1, KCNQ1 block inactive, KCNK3 block inactive, KCC2 sec1 inconclusive, KCC2 bumet counter inconclusive, KCC2 sec2 0.022*, HEK counter1 inconclusive, KCC2 ouabain 0.013* and HEK293 Tl flux2 0.012.
CC(C)(C)OC(=O)NCCc1nnc(SCC(=O)Nc2cccc(Cl)c2)o1 was read as KCNK9 block inactive, KCNQ1 pot inactive, hERG protect -3, KCNQ1 block inactive and KCNK3 block inactive.
`Cc1ccc(NC(=O)C(=O)N2CCCC2)cc1Cl` gave KCNK9 block inactive, KCNQ1 pot inactive, Cl transport mod 0.031, hERG protect 2, KCNQ1 block inactive and KCNK3 block inactive.

Compound activity deposited in PubChem BioAssay by several laboratories.
